High-throughput results deposited in PubChem BioAssay by several laboratories.
TbMetRS inhib: blocks T. brucei methionyl-tRNA synthetase activity. purified T. brucei MetRS, ATP depletion, Kinase-Glo luminescence. inhibition, % at 11.9 µM. 360,000 tested, 0.4% active;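 active = inhibition above a per-plate cutoff of the control wells' mean inhibition plus 3 SD, cut at about 5.5% in these data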;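 also: 0% = DMSO wells median and 100% = median of wells with control inhibitor compound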
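technique = Kinase-Glo luminescence, ATP depletion format | system = purified MetRS (methionyl-tRNA synthetase) enzyme from Trypanosoma brucei | timing = 15 min preincubation, 2 h reaction, all 25 °C | evaluation = percent inhibition versus plate control medians | dosing = single dose, 11.9 µM final nominal, 0.9% final DMSO | also added = substrates ATP, L-methionine and bulk Escherichia coli tRNA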
GRIN3A LBD mod: modulates the human NR3A ligand-binding domain; NR3A LBD differential scanning fluorimetry, Tm shift; 0% = protein alone, 100% = glycine-bound protein; Tm shift relative to glycine control, % at 25 µM; 340,000 tested, 2.5% active; AID 1259313;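 active = melting temperature shift of at least 10% of the positive control shift, at one fixed dose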
MPTP inh: permeability transition pore inhibition; isolated mouse mitochondria, Ca2+ swelling absorbance, 30 min; inhibition, % at 10 µM; 360,000 tested, 1.4% active;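 active = inhibition of 50% or more, scaled per plate between neutral and stimulator controls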;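 also: 0% = DMSO wells given calcium and 100% = 1 mM EGTA wells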
EBV gp42 block: inhibitors of Epstein-Barr virus glycoprotein 42 | inhibition, % (tested at 21.74 µM) | AID 1085 | 220,000 tested, 0.42% active | Fluorescence polarization binding assay, mP read-out; in the data active = inhibition above about 50%
Target sequence (Q1HVG2 whole entry, looked up): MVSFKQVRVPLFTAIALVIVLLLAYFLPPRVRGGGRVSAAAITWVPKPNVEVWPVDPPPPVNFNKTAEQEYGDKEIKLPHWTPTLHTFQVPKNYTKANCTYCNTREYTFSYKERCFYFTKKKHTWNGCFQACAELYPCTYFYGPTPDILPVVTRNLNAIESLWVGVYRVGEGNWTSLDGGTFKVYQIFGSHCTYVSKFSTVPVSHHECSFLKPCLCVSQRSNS
CHOP inh: inhibitors of CHOP induction in ER stress response. CHO-K1 CHOP-promoter luciferase, tunicamycin-induced, 15-18 h. inhibition, % at 10 µM. 220,000 tested, 3.8% active. AID 2732;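 active = compounds that reduced the stress-induced luciferase reporter signal by more than about 70% of percent inhibition, limit read from the data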;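 also: 0% = tunicamycin plus vehicle and 100% = wells without tunicamycin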
WT yeast gro inh: growth inhibition of WT yeast, mitochondrial fusion screen | mitochondrial fusion phenotypic screen, WT strain | inhibition, % at 10 µM | 190,000 tested, 2.1% active | AID 1362; in the data active = inhibition above about 58%; tested in S. cerevisiae
* marks the source's active call; other numbers are inactive results; nt = not tested or not shown. Shown are actives, neighbours in structure and some others; about 6.4% of the full set was active somewhere.

SMILES | TbMetRS inhib | GRIN3A LBD mod | MPTP inh | EBV gp42 block | CHOP inh | WT yeast gro inh
C=CCN=C(NC#N)SCc1ccccc1 | -3 | 0 | 1 | -17 | -4 | -2
Oc1ccc(Nc2nc(Cl)nc(NCc3ccco3)n2)cc1 | -1 | -2 | -8 | -4 | 34 | -7
N/C(=N\OC(=O)c1ccc(Cl)cc1Cl)c1ccc(Cl)cc1 | -1 | 18* | 1 | -9 | 62 | 17
CC1CCc2sc(C(=O)OC(C)C(=O)Nc3ncc(Cl)cc3Cl)cc2C1 (stereo not given) | nt | nt | nt | -12 | 90* | -4
CC(C)(C)c1ccc(-c2cc(C(=O)NNC(=O)Nc3ccccc3)c3ccccc3n2)cc1 | -2 | 12* | 3 | -11 | 94* | 23
CCOc1ccc(NC(=O)C2CCC(CNc3c(N4CCOCC4)c(=O)c3=O)CC2)cc1 (stereo not given) | 0 | 0 | 0 | -17 | 24 | 7
COc1ccc(C2=NCCNC(C(F)(F)F)=C2)cc1 | 0 | 0 | -1 | 6 | 4 | 16
CN(CC(=O)Nc1ccc(F)c(F)c1F)C1CCCCC1 | -1 | -3 | 0 | -28 | 75* | 5
NS(=O)(=O)c1ccc(NC(=O)c2ccc3c(c2)OCO3)cc1 | 0 | -3 | -1 | nt | nt | nt
Cc1cc(/C=C2\SC(=Nc3ccccc3)NC2=O)c(C)n1-c1ccc(S(N)(=O)=O)cc1 | 0 | -20 | -2 | -40 | 92* | 2
COc1ccc2cc(C(=O)Nc3ccc(F)cc3)sc(=O)c2c1OC | 0 | 21* | 5 | -7 | 18 | 7
N#Cc1nc(-c2ccc(F)cc2)oc1NCc1cccc2c1OCO2 | 0 | -10 | 2 | -3 | 84* | 3
CCOC(=O)Cc1n[nH]c(=O)c2ccccc12 | 0 | 1 | 0 | 9 | 10 | 0
Cc1ccc(/C(=N\O)c2oc3c(C)c4oc(=O)cc(C)c4cc3c2C)cc1 | 0 | -1 | 0 | -14 | 28 | 70*
Cc1ccc(C(=O)CC(SCC(=O)O)c2ccc([N+](=O)[O-])cc2)cc1 (stereo not given) | 0 | 0 | 0 | -4 | -11 | 11
CCCCOC(=O)Cn1c2ccc(OC)cc2c2nc3ccccc3nc21 | 0 | -2 | 2 | 79* | 9 | -2
Cc1ccc(/C=C2\SC(=S)N(CCCC(=O)NNC(=O)c3ccccc3O)C2=O)cc1 | -1 | -3 | 21 | -62 | 98* | nt
Cc1cccc(NC(=S)N=Nc2c(O)n(CN3CCOCC3)c3ccccc23)c1C | 0 | 0 | 6 | -21 | 38 | 69*
FC(F)(F)c1cnc(Sc2nc3nccc(-c4ccc(Cl)cc4)n3n2)c(Cl)c1 | 0 | 5 | 2 | -16 | 60 | 96*
O=C(CCN1Cc2ccccc2C1)c1ccc2c(c1)OCCO2 | 0 | 2 | 0 | -12 | 35 | 5
C/C(=N\O)c1ccc(Cl)c(Cl)c1 | nt | 1 | nt | -8 | 16 | nt
COc1ccc(S(=O)(=O)N2CCOC2CNC(=O)C(=O)NCc2ccco2)cc1 (stereo not given) | -1 | -3 | 1 | -1 | 8 | nt
COC(=O)c1ccc(NC(=O)CNc2ccccc2)cc1 | 1 | 42* | 4 | -8 | -17 | 2
CCCCCn1c(SCC(=O)OCC)nc2cc(C(=O)NCc3ccco3)ccc2c1=O | 0 | 0 | 2 | -3 | 73* | -10
O=C(N/N=C/c1ccccn1)c1c[nH]c2ccccc12 | 1 | 4 | 2 | -1 | 9 | nt
SMILES | TbMetRS inhib | GRIN3A LBD mod | MPTP inh | EBV gp42 block | CHOP inh | WT yeast gro inh
FC(F)(F)c1cccc(Cn2nnnc2-c2ccc(Cl)cc2)c1 | 0 | 1 | 0 | -12 | 60 | 8
CC(C)COC(=O)N(C)c1ccc(C(O)(C(F)(F)F)C(F)(F)F)cc1 | -1 | 1 | 2 | -15 | 93* | -3
COc1cccc(NC(=S)NCCC(c2ccccc2)c2ccccc2)c1 | 0 | 8 | 4 | 8 | 47 | 76*
O=C(NC(=S)NC1CCCC1)c1ccccc1Br | 0 | -1 | -1 | 5 | 83* | 27
CCOC(=O)c1c(C)[nH]c(C)c1C(=O)CSc1nnc(-c2ccncc2)n1Cc1ccccc1 | -1 | 0 | 0 | 3 | 0 | 1
Cc1cc2c(N=NC(=O)C3CC3c3ccccc3)c(O)[nH]c2cc1Br (stereo not given) | -1 | -6 | 11 | -8 | 71* | 36
C=CCNC(=O)/C(C#N)=C/c1ccc(C(=O)O)cc1 | -1 | 0 | 1 | 1 | -8 | -4
COc1cccc(/C=N/N(C)C2=NS(=O)(=O)c3ccccc32)c1O | 0 | 0 | 0 | nt | nt | nt
O=[N+]([O-])c1cccc2ccc(/C=C/c3ccc(C(F)(F)F)cc3)nc12 | 0 | 17* | 2 | -9 | 1 | 4
COc1ccc(S(=O)(=O)N2CCC(C(=O)NCc3ccncc3)CC2)cc1 | 0 | -1 | -2 | nt | nt | nt
CCN(CC)c1ccc(C2N(C(=O)N3CCOCC3)CCN2S(=O)(=O)c2ccc(C)cc2)cc1 (stereo not given) | -1 | 2 | -2 | -5 | -15 | 11
CCOc1ccc(NC(=O)CCCc2cc(-c3ccc(OCC)cc3)on2)cc1 | -1 | 4 | 4 | -22 | 83* | 1
Cc1cc(C)nc(NC(=O)Nc2ccc3c(c2)OCO3)c1 | -1 | -1 | 2 | -10 | 71* | -8
COc1ccc(C(=O)COC(=O)C2CCN(c3ccc(C(F)(F)F)cn3)CC2)c(OC)c1 | -1 | -2 | 0 | nt | nt | nt
O=C(N/N=C/c1cc([N+](=O)[O-])ccc1O)Nc1ccccc1 | 0 | 3 | 4 | -10 | 42 | -24
O=C1CC(N(Cc2cccs2)C(=O)Nc2ccccc2)C(=O)N1c1ccc(Cl)cc1 (stereo not given) | 2 | 14* | 0 | -1 | 33 | -3
Cc1ccc(N=Nc2ccc(O)c3ncccc23)cc1 | 0 | -6 | 2 | 14 | 31 | 64*
O=C(CCN1C(=O)/C(=C/c2cccs2)SC1=S)Nc1ccccc1O | 3 | 15* | 10 | nt | nt | nt
COc1ccc(C(=O)NCCS(=O)(=O)NCc2ccc(C)cc2)cc1 | 0 | 2 | -2 | nt | nt | nt
Cc1cc(C)nc(NS(=O)(=O)c2ccc(N/C=C/C(=O)c3ccc(Cl)cc3)cc2)n1 | -1 | -17 | 6 | -29 | 92* | -7
